STK33 kinase inh = blocks human STK33 kinase activity. Q9BYT3. purified STK33, MBP phosphorylation, ADP-Glo luminescence. inhibition, % at 10 µM. 0.073% of 320,000 active;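 active means inhibition at or above 25%, using the most active replicate where run in duplicate; inactive means inhibition below 25%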
Dyrk1A ADPGlo = inhibitors of rat Dyrk1A kinase | 0.43% of 310,000 active | ADP-Glo luminescence, NFATc1 peptide | inhibition, % at 12.5 µM | Q63470; in the data active means inhibition above about 50%;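 further: plate controls were vehicle with enzyme for no effect and no enzyme for full effect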
GSK3beta inhib = blocks human GSK3beta kinase activity. P49841. GST-GSK3beta kinase, ADP-Glo luminescence, 60 min; hits give low values. activity score (negative = inhibition), % at 10 µM. 0.038% of 300,000 active;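 active means more than half of replicate wells score below -50%, meaning over 50% inhibition versus plate controls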;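 further: 0% = median DMSO wells and -100% = median GW8510 positive control wells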
Target sequence (P49841 whole entry, looked up): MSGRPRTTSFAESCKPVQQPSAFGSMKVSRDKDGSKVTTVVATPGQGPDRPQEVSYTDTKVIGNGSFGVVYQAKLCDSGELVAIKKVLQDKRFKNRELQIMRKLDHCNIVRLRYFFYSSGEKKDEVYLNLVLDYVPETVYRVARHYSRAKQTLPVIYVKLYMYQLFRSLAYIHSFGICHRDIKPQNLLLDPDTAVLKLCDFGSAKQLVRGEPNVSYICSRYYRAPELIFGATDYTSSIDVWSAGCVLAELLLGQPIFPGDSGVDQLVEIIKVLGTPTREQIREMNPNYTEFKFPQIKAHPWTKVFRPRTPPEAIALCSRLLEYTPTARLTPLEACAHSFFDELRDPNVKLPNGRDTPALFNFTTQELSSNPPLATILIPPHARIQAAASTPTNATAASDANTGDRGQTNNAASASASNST
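Test system: GST-tagged human GSK3beta kinase, cell-free; evaluation: activity score scaled between in-plate DMSO and GW8510 controls; measured by: ADP-Glo luminescence; incubation: 60 min reaction, RT; benchmarks: DMSO and 20 µM GW8510; reagent: peptide substrate plus 25 µM ATP (final); medium: Tris/MgCl2 kinase buffer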
GSK3 alpha inh = inhibitors of human GSK-3 alpha kinase; 0.1% of 320,000 active; AID 2650; P49840; ADP-Glo luminescence, 60 min; inhibition, % at 10 µM;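 active means more than half of replicates show inhibition above 20%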;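 further: GST-tagged GSK-3 alpha with peptide substrate and 25 µM ATP; 0% = DMSO neutral wells and 100% = GW8510 positive control wells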
ADP-Glo artifact = ADP-Glo luciferase interference, Dyrk1A counter-screen; AID 588348; ADP-Glo luciferase artifact assay, no Dyrk1A, luminescence; AC50, µM (doses to about 12 µM), for the others: top-dose activity change, negative = inhibition; 1,300 tested, under 10 active; shares compounds with Dyrk1A ADPGlo;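 active means fitted half-maximal dose AC50 no more than ten times the top valid tested dose, with luminescence dropping as dose rises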
Numbers without * were called inactive. Only a selection was taken, and hits are over-represented in it overall.

COc1cc(C(=O)N2CCN(C(=O)c3cc(-c4ccc(Br)cc4)n[nH]3)CC2)cc(OC)c1OC was read as STK33 kinase inh -1.0, Dyrk1A ADPGlo 4.7, GSK3beta inhib 1.1 and GSK3 alpha inh -0.3.
For CC(C)=CCc1c(O)ccc2c1OC(c1ccc(O)c(O)c1)CC2=O (configuration not stated) the results were STK33 kinase inh 2.5, Dyrk1A ADPGlo 64.5*, GSK3beta inhib -50.2*, GSK3 alpha inh 76.0* and ADP-Glo artifact 9.7%.
For CCCCN(C(=O)c1cc(-c2ccco2)nc2ccccc12)c1c(N)n(CCC)c(=O)[nH]c1=O the results were STK33 kinase inh 0.3 and GSK3 alpha inh 2.0.
NC1=NC(=O)/C(=C\c2ccc(-c3ccc(Cl)cc3)o2)S1 was read as STK33 kinase inh 0.1, Dyrk1A ADPGlo 58.3*, GSK3beta inhib 1.1, GSK3 alpha inh 8.8 and ADP-Glo artifact 7.4%.
O=[N+]([O-])c1ccccc1-c1cc(-c2ccccc2O)n[nH]1 was read as STK33 kinase inh 0.6, Dyrk1A ADPGlo 50.9*, GSK3beta inhib 2.0, GSK3 alpha inh -2.1 and ADP-Glo artifact 11.2%.
For COc1cc(/C=C2\SC(N)=NC2=O)cc(Cl)c1O the results were STK33 kinase inh 1.8, Dyrk1A ADPGlo 61.1*, GSK3beta inhib 1.6, GSK3 alpha inh 8.3 and ADP-Glo artifact 9.9%.
COc1cccc(Nc2ncnc3sccc23)c1 was read as STK33 kinase inh 7.1, Dyrk1A ADPGlo 7.8, GSK3beta inhib -0.3 and GSK3 alpha inh 7.9.
O=C(CN1C(=O)C2CCCCC2C1=O)Nc1cc([N+](=O)[O-])ccc1F (configuration not stated) was read as STK33 kinase inh -0.1, Dyrk1A ADPGlo 26.0 and GSK3 alpha inh -4.1.
COc1cccc(-c2noc(N)c2C#N)c1 was read as STK33 kinase inh 2.5, Dyrk1A ADPGlo 63.4*, GSK3beta inhib -1.9, GSK3 alpha inh 4.8 and ADP-Glo artifact 7.2%.
COc1ccc(-n2c(C)c([N+](=O)[O-])c3ccc(O)c(CN4CCCCC4)c32)cc1 was read as STK33 kinase inh 0.1, Dyrk1A ADPGlo 5.0, GSK3beta inhib 3.9 and GSK3 alpha inh 50.7*.
Screening COc1cc(/C=C(\C#N)C(=O)NCCc2ccccc2)cc(OC)c1O returned STK33 kinase inh -0.4, Dyrk1A ADPGlo -0.5, GSK3beta inhib -2.8 and GSK3 alpha inh 0.1.
COC(=O)c1ccc2c(c1)C(=O)/C(=C/c1ccc(O)cc1)O2 was read as STK33 kinase inh -1.3, Dyrk1A ADPGlo 26.4, GSK3beta inhib -17.3 and GSK3 alpha inh -1.7.
COc1ccc(/C=C2\SC(N3CCc4ccccc4C3)=NC2=O)cc1 was read as STK33 kinase inh 1.3, Dyrk1A ADPGlo 70.4*, GSK3beta inhib 2.8, GSK3 alpha inh 0.0 and ADP-Glo artifact 6.3%.
`N#C/C(=C/c1ccc(O)c([N+](=O)[O-])c1)C(=O)Nc1ccccc1` gave STK33 kinase inh 5.5, Dyrk1A ADPGlo 81.0*, GSK3beta inhib -4.6, GSK3 alpha inh 8.3 and ADP-Glo artifact 9.1%.
`Cc1cccc(NC(=O)COc2coc(CN3CCN(c4ccccc4)CC3)cc2=O)c1` gave STK33 kinase inh -0.6, Dyrk1A ADPGlo 7.4, GSK3beta inhib -1.6 and GSK3 alpha inh -2.6.
Screening CSc1nnc(-c2cc3c(-c4ccccc4)nn(C)c3s2)n1C returned STK33 kinase inh -2.0, Dyrk1A ADPGlo 52.0*, GSK3beta inhib 0.5, GSK3 alpha inh 2.9 and ADP-Glo artifact 7.6%.
`O=C1c2cccc3cccc(c23)C(=O)C1(O)O` gave STK33 kinase inh 0.5, Dyrk1A ADPGlo 78.7*, GSK3beta inhib -0.9 and GSK3 alpha inh 1.0.
Screening CCOC(=O)C[C@H]1c2cc(F)ccc2S(=O)(=O)N1C(C)C returned STK33 kinase inh -6.3, Dyrk1A ADPGlo 1.8, GSK3beta inhib 1.0 and GSK3 alpha inh -1.3.
Screening N#C/C(=C\c1ccc(O)c(O)c1)C(=O)NCCc1ccccc1 returned STK33 kinase inh 4.6, Dyrk1A ADPGlo 70.4*, GSK3 alpha inh 2.2 and ADP-Glo artifact 11.3%.
For COc1ccc(N2Nc3n[nH]c(N)c3N2)cc1 the results were STK33 kinase inh 10.8, Dyrk1A ADPGlo 61.2*, GSK3beta inhib -2.2, GSK3 alpha inh 19.3 and ADP-Glo artifact 9.7%.
For CC1(NC(=O)Nc2cccc(Br)c2)CCS(=O)(=O)C1 (configuration not stated) the results were STK33 kinase inh -0.4, Dyrk1A ADPGlo 9.4 and GSK3 alpha inh -3.7.
For COc1ccccc1NC(=O)c1ccc(Br)o1 the results were STK33 kinase inh 7.6, Dyrk1A ADPGlo 4.6, GSK3beta inhib 0.8 and GSK3 alpha inh -2.0.
COc1ccc(OC)c(Cc2nnc(CCC(=O)NCc3nc4ccccc4s3)o2)c1 was read as STK33 kinase inh -1.6, Dyrk1A ADPGlo 14.0, GSK3beta inhib -0.9 and GSK3 alpha inh -2.2.
`Nc1nc(NCCO)nc(NCC2CCCO2)c1[N+](=O)[O-]` (configuration not stated) gave STK33 kinase inh 1.7, Dyrk1A ADPGlo 49.0, GSK3beta inhib 0.9 and GSK3 alpha inh 80.1*.
For CC(=O)Nc1ccc(SCc2ncc(-c3ccccc3)o2)cc1 the results were STK33 kinase inh 22.3, Dyrk1A ADPGlo 64.2*, GSK3beta inhib -1.0, GSK3 alpha inh 2.9 and ADP-Glo artifact 6.1%.
`O=c1oc(-c2ccc(O)c(O)c2)cc2cc(O)cc(O)c12` gave Dyrk1A ADPGlo 73.2* and ADP-Glo artifact 6.7%.
COc1cc(/C=C/C(=O)OCC(=O)N(C)Cc2ccccc2)ccc1O was read as STK33 kinase inh -0.5, Dyrk1A ADPGlo 10.6 and GSK3 alpha inh 0.2.
`COc1cccc(Nc2ncnc3sc(C)cc23)c1` gave STK33 kinase inh -0.5, Dyrk1A ADPGlo 76.6*, GSK3beta inhib -1.2, GSK3 alpha inh -10.6 and ADP-Glo artifact 11.4%.
CN(C)S(=O)(=O)c1ccc(NC(=O)c2cc3ccccc3o2)cc1 was read as STK33 kinase inh 0.7, Dyrk1A ADPGlo 75.5*, GSK3beta inhib 2.7, GSK3 alpha inh -2.5 and ADP-Glo artifact 8.0%.
COc1ccc(CC(=O)NCC(C)(C)N2CCOCC2)cc1 was read as STK33 kinase inh 1.1, Dyrk1A ADPGlo -7.2, GSK3beta inhib -0.3 and GSK3 alpha inh -2.7.
COc1cc2c(C#N)c(N3CCN(C)CC3)nc(N)c2c(N)n1 was read as STK33 kinase inh 1.3, Dyrk1A ADPGlo 5.9, GSK3beta inhib -3.1 and GSK3 alpha inh 2.6.
`CCC(=O)Nc1nc(-c2ccc3c(c2)OCCO3)cs1` gave STK33 kinase inh 0.7, Dyrk1A ADPGlo 51.5*, GSK3beta inhib 1.6, GSK3 alpha inh -1.7 and ADP-Glo artifact 10.7%.
Screening Nc1ncnc2c1ncn2C1O[C@H](CO)[C@@H](O)[C@@H]1O (some centres not stated) returned STK33 kinase inh 2.7, Dyrk1A ADPGlo 15.3 and GSK3 alpha inh 0.3.
NC(=O)c1c(NC(=O)CN2C(=O)CCC2=O)sc2c1CCCCC2 was read as STK33 kinase inh 0.4, Dyrk1A ADPGlo 8.7, GSK3beta inhib -8.2 and GSK3 alpha inh 17.0.
C#CCOCCOCCOCCNc1nc(N2CCN(C(=O)C([C@@H](C)CC)n3cc(C(N)Cc4ccc(O)cc4)nn3)CC2)nc(N2CCN(C(=O)[C@H](CCC(=O)O)n3cc(C(N)Cc4ccc(O)cc4)nn3)CC2)n1 (some centres not stated) was read as STK33 kinase inh -0.8, Dyrk1A ADPGlo 3.8, GSK3beta inhib -1.4 and GSK3 alpha inh -1.7.

From PubChem BioAssay
